Source: ChEMBL document CHEMBL1138658, “Novel 2-aminotetralin and 3-aminochroman derivatives as selective serotonin 5-HT7 receptor agonists and antagonists” (J Med Chem, 2004)

Experiments:
[1] = molecular target: T1, Adrenergic receptor alpha-1 (Rattus norvegicus, UniProt P15823+P23944+P43140); experiment: Inhibition of [3H]prazosin binding to rat cortex Alpha 1 receptor
T1 sequence (P15823 whole entry): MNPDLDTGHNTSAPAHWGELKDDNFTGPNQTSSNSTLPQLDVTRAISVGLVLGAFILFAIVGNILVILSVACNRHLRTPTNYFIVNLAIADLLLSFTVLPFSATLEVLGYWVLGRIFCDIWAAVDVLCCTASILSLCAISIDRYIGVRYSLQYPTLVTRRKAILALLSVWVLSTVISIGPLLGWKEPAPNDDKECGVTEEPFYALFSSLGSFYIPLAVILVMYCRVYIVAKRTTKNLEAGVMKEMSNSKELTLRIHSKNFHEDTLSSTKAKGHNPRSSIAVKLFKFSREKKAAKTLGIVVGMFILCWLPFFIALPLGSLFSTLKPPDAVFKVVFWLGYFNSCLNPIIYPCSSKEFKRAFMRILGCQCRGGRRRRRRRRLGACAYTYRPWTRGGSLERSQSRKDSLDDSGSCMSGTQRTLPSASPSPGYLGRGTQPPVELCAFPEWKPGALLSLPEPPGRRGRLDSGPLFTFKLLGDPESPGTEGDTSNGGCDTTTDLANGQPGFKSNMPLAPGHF
T1 sequence (P23944 whole entry): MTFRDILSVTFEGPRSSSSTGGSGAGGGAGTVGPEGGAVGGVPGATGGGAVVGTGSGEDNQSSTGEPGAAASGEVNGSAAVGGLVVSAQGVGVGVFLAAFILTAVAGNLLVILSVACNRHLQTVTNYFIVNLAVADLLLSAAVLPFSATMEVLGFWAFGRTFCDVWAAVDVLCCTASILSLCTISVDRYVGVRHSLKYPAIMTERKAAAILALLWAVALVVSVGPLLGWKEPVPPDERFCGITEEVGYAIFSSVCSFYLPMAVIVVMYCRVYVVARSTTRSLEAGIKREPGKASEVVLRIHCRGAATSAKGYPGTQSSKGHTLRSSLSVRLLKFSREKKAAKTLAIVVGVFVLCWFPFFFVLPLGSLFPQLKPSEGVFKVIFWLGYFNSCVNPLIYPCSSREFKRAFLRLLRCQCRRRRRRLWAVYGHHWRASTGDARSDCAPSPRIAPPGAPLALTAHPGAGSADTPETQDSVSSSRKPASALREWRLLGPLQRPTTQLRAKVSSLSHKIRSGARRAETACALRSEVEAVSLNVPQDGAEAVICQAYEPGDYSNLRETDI
T1 sequence (P43140 whole entry): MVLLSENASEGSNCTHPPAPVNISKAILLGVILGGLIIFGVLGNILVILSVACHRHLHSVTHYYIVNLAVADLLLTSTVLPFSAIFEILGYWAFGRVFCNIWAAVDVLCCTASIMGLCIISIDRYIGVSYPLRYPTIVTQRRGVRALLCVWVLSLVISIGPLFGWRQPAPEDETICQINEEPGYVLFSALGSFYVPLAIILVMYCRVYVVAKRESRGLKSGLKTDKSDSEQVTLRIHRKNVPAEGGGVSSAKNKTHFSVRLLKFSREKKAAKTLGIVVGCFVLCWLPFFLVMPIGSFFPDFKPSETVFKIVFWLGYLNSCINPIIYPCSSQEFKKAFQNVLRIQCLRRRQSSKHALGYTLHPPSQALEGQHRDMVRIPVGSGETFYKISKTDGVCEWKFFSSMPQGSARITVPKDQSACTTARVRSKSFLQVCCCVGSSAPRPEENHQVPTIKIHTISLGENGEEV

[2] = molecular target: 5-hydroxytryptamine receptor 2A (Rattus norvegicus, UniProt P14842); experiment: Inhibition of [3H]- Ketanserin binding to rat cortex 5-HT2A receptor
[3] = molecular target: T2, 5-hydroxytryptamine receptor 1A (Homo sapiens, UniProt P08908); experiment: Inhibition of [3H]8-OH-DPAT binding to human 5-HT1A receptor
T2 sequence (P08908 whole entry): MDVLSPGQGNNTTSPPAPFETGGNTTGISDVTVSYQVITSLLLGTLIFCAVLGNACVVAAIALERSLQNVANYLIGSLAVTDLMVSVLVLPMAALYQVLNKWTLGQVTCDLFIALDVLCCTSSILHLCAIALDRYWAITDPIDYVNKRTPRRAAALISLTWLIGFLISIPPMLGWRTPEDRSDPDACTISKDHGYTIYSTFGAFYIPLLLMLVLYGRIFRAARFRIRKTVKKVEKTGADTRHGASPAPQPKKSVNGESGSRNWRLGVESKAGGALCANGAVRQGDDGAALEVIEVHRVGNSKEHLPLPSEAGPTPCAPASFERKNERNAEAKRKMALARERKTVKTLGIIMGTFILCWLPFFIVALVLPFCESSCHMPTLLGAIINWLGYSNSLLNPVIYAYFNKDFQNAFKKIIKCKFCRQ
Method in brief: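 Human 5-HT1A receptor expressed in CHO cells, labelled with [3H]-8-OH-DPAT.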

[4] = molecular target: 5-hydroxytryptamine receptor 7 (Rattus norvegicus) (UniProt P32305); experiment: Stimulation of cAMP production in CHO cells expressing rat 5-hydroxytryptamine 7 receptor; type: functional, cell-based
Method in brief: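 cAMP production in CHO cells expressing rat 5-HT7 receptor. Efficacy is expressed as percent of the 5-HT-stimulated production.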

[5] = molecular target: Muscarinic acetylcholine receptor; experiment: Inhibition of [3H]- QNB binding to rat cortex muscarinic receptor
[6] = molecular target: 5-hydroxytryptamine receptor 7 (Rattus norvegicus, UniProt P32305); experiment: Inhibition of [3H]5-HT binding to rat 5-HT7 receptor
Method in brief: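 Displacement of [3H]-5-HT from rat 5-HT7 receptor expressed in CHO or Sf9 cells.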

[7] = molecular target: D(1A) dopamine receptor (Rattus norvegicus, UniProt P18901); experiment: Inhibition of [3H]SCH-23390 binding to rat striatum Dopamine receptor 1; type: tissue-based
[8] = molecular target: T3, 5-hydroxytryptamine receptor 1A (Rattus norvegicus, UniProt P19327); experiment: Inhibition of [3H]8-OH-DPAT binding to rat 5-hydroxytryptamine 1A receptor
T3 sequence (P19327 whole entry): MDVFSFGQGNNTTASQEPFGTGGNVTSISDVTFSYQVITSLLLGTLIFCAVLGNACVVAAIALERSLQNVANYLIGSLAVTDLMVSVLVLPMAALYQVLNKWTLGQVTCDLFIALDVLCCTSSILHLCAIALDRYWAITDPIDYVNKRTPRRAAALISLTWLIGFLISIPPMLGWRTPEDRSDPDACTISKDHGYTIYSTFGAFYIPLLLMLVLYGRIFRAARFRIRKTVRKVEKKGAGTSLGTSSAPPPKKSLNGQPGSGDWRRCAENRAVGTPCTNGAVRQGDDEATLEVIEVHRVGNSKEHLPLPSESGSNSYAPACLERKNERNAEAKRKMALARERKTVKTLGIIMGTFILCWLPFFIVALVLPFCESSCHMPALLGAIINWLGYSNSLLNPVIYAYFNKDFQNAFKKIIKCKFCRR
Method in brief: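 Radioligand [3H]-8-OH-DPAT; receptor source either CHO cells expressing human 5-HT1A or rat hippocampal cells.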

Sequence of 5-hydroxytryptamine receptor 2A (P14842 whole entry): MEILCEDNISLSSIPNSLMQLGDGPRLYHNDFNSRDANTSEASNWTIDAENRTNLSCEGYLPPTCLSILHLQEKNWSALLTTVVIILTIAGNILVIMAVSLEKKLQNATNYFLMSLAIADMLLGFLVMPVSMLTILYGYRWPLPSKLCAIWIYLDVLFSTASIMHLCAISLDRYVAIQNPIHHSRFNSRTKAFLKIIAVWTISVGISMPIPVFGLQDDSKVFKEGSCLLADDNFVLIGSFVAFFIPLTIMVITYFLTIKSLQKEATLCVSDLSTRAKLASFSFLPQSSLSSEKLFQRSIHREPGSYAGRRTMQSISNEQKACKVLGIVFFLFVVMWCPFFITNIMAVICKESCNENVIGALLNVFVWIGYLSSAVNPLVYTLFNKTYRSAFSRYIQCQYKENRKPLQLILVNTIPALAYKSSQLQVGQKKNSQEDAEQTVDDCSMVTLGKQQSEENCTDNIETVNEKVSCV
Sequence of D(1A) dopamine receptor (P18901 whole entry): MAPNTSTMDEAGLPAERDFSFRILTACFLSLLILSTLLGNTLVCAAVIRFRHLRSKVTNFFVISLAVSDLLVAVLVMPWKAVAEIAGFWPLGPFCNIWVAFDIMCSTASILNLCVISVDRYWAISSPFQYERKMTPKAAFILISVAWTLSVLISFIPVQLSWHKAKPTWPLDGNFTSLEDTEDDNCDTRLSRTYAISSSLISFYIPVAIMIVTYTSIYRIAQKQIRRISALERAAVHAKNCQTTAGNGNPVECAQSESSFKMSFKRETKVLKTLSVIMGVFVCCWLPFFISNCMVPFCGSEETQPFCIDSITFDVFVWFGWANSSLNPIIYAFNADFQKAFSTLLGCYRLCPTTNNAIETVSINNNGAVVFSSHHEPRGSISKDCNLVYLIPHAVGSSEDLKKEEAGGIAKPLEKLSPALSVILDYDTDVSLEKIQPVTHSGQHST
Sequence of 5-hydroxytryptamine receptor 7 (Rattus norvegicus) (P32305 whole entry): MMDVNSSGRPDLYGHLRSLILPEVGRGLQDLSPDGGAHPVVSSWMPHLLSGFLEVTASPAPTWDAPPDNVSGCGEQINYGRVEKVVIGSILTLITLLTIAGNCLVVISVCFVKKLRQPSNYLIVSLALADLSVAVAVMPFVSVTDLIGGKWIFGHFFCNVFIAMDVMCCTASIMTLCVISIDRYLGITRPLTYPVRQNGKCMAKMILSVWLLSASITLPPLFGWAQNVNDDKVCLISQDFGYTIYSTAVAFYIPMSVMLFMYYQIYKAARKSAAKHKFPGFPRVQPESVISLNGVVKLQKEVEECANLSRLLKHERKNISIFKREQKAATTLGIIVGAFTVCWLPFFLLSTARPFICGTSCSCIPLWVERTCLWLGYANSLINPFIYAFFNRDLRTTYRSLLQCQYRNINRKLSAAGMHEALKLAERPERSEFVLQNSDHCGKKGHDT
Sequence of 5-hydroxytryptamine receptor 7 (P32305 whole entry): as above

SMILES | Ki [1] | Ki [2] | Ki [3] | Efficacy [4] | Ki [5] | Ki [6] | Ki [7] | Ki [8]
COc1cccc(OC)c1-c1cccc2c1CC[C@H](N(C)C)C2 | 3670 nM | 1340 nM | 1420 nM | < 10% | > 1000 nM | 2.55 nM | > 1000 nM | 1420 nM
CCCN(CCC)[C@H]1CCc2c(cccc2-c2c(OC)cccc2OC)C1 | > 1000 nM | 1450 nM | 347 nM | 100% | > 1000 nM | 7.9 nM | > 1000 nM | 347 nM
